From PubChem BioAssay
This is a sample that favours compounds with a hit; in the whole collection about 2.4% have one here.
NPY1 pot ag: potentiates or activates human NPY-Y1 receptor. 0.37% of 220,000 active. NPY-Y1 expressing cells, potentiator/agonist activation. P25929. activation, % at 3.6 µM; in the data active means activation above about 33%, passing the limit was not always enough;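 further: cells stimulated with NPY at EC10 then isoproterenol at EC100; 0% = low agonist plus stimulus and 100% = saturating agonist plus stimulus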
Target sequence (P25929 whole entry, looked up): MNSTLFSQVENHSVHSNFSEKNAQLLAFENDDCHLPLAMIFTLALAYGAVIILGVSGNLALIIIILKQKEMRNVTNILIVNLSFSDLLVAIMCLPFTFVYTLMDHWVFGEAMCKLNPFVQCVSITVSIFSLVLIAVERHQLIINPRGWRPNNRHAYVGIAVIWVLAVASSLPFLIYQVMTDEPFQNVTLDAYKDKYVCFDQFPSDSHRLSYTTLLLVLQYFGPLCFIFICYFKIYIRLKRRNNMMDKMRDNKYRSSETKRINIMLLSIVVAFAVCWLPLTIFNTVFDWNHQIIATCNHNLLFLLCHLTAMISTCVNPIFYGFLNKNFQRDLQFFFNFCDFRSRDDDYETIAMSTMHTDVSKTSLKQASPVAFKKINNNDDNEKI
NPY-Y1 antag: NPY-Y1 (human) receptor antagonism | P25929 | HEK293-CNG Y1 cells, membrane potential fluorescence; NPY at EC95, then isoproterenol | inhibition, % at 3.6 µM | 1% of 200,000 active;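 active means inhibition above the campaign mean inhibition of all tested compounds plus 3 SD, cut at about 20% in these data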;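 further: 0% = DMSO wells given NPY plus isoproterenol and 100% = isoproterenol alone without NPY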
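Test system – HEK293 Y1/CNG channel cell line · Also added – NPY agonist 25 nM, then isoproterenol 1 µM plus Ro 20-1724 25 µM · Compound dosing – one concentration, 3.6 µM, in 0.4% DMSO · Schedule – compound incubation 1 h at room temperature, readout 45 min post-stimulation · Technique – fluorescence, membrane potential probe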
S1P4 antag: antagonists of human S1P4 receptor; O95977; S1P4-expressing cells, antagonist mode, reporter read-out; inhibition, % at 4.98 µM; 0.26% of 220,000 active; in the data active means inhibition above about 29%;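 further: 0% = wells stimulated with agonist and 100% = vehicle wells without agonist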
S1P4 agonist: agonists of human S1P4 receptor; O95977; 0.35% of 220,000 active; S1P4-expressing cell line, agonist reporter assay; AID 1509; activation, % at 4.98 µM; in the data active means activation above about 11%;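 further: 0% = DMSO vehicle and 100% = reference agonist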
NPY2 pot ag: human NPY-Y2 potentiation or agonism, primary screen | activation, % at 3.6 µM | AID 1359 | cells expressing NPY-Y2, potentiator/agonist read-out | 0.45% of 220,000 active; in the data active means activation above about 27%;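 further: cells stimulated with NPY near EC25 plus isoproterenol at EC100; 0% = vehicle plus submaximal agonist and 100% = vehicle plus saturating agonist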
NPY-Y2 antag: NPY-Y2 (human) receptor antagonism; P49146; NPY-Y2 expressing cells, antagonist mode; inhibition, % at 2.7 µM; 0.99% of 140,000 active; in the data active means inhibition above about 17%;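 further: 0% = vehicle with agonist challenge and 100% = reference antagonist with challenge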
NPY-Y2 pot conf: confirmation of human NPY-Y2 receptor potentiators or agonists; shares compounds with NPY2 pot ag; cell-based NPY-Y2 potentiator/agonist assay; activation, % at 3.6 µM; 20% of 450 active; AID 1539; in the data active means activation above about 33%
NPY-Y1 counter: potentiates or activates NPY-Y1, counter-screen for NPY-Y2 hits; shares compounds with NPY2 pot ag; Y1 HEK293-CNG cells, membrane potential fluorescence; activation, % at 3.6 µM; 20% of 450 active; AID 1651; in the data active means activation above about 45%;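 further: cells stimulated with submaximal NPY then isoproterenol with phosphodiesterase inhibitor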
NPY-Y1 ag 2: counter-screen for NPY-Y2 potentiators: agonists of human NPY-Y1 | shares compounds with NPY2 pot ag | HEK293 Y1-CNGC, membrane potential fluorescence, agonism | activation, % at 3.6 µM | 37% of 450 active | AID 1702;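 active means activation above the mean of DMSO-only control wells plus 3 SD, cut at about 18% in these data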;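 further: cells stimulated with 1 µM isoproterenol plus the PDE inhibitor Ro 20-1724; 0% = isoproterenol with DMSO and no NPY and 100% = 40 nM NPY; Y1 agonists lower the membrane potential dye signal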
CNGC inhibitor: counter-screen for NPY-Y2 potentiators: inhibitors of CNG channel activity; shares compounds with NPY2 pot ag; HEK293-CNG parental, isoproterenol cAMP, membrane potential fluorescence; inhibition, % at 3.6 µM; 32% of 450 active; AID 1703;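 active means inhibition above the control-well mean plus 3 SD of those wells, cut at about 22% in these data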;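 further: 0% = DMSO with isoproterenol and 100% = DMSO without isoproterenol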
NPY-Y2 ag 2: counter-screen for NPY-Y2 potentiators: agonists of human NPY-Y2; activation, % at 3.6 µM; AID 1710; HEK293 Y2/CNGC cells, membrane potential fluorescence, agonist mode; 56% of 450 active; shares compounds with NPY2 pot ag;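 active means activation above the mean of solvent-only control wells plus 3 SD, cut at about 10% in these data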;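 further: cells stimulated by isoproterenol with no NPY added so direct agonism is tested; 0% = DMSO with isoproterenol alone and 100% = NPY at EC100 plus isoproterenol; agonism lowers probe fluorescence through less cAMP and CNG channel opening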
Active calls of the source: *; . = no result shown.

SMILES | NPY1 pot ag | NPY-Y1 antag | S1P4 antag | S1P4 agonist | NPY2 pot ag | NPY-Y2 antag | NPY-Y2 pot conf | NPY-Y1 counter | NPY-Y1 ag 2 | CNGC inhibitor | NPY-Y2 ag 2
Cc1cc(C)cc(NC(=S)/C(=C(\[O-])c2ccc(Cl)cc2Cl)[n+]2ccccc2)c1 | -22.2 | 16.5 | 4.1 | 2.1 | -8.3 | . | . | . | . | . | .
Cc1nn(C)c(C)c1CNC(=O)c1nn2c(c1Cl)NC(c1cccs1)CC2C(F)(F)F (configuration not stated) | 0.7 | -7.3 | -11.8 | 1.9 | 29.3* | 16.2 | 6.1 | 0.1 | 10.9 | 2.5 | -3.2
O=C(Nc1ccc(F)cc1)NC1CCCCC1 | -11.0 | 2.4 | -2.5 | 1.4 | 99.2* | 0.6 | -5.0 | -2.5 | -6.3 | -8.5 | -11.4
O=C(Nc1ccc(OCC(F)(F)C(F)F)c(C(F)(F)F)c1)c1ccccc1O | 40.6 | 6.0 | -2.9 | 2.7 | 61.3* | 3.9 | 3.4 | -17.1 | -17.3 | -11.4 | 0.8
O=C(COC(=O)c1cc(=O)[nH]c2ccc(Br)cc12)c1ccccc1 | 3.9 | -1.0 | -36.2 | -1.7 | 6.0 | . | . | . | . | . | .
CCOc1nc(N=C(N)N)nc2c(C)cccc12 | 31.4 | 4.7 | -6.5 | 2.6 | 38.1* | 1.1 | 1.4 | 1.8 | 2.1 | 8.0 | 7.7
O=C(Nc1cccc([N+](=O)[O-])c1)c1cc2ccccc2cc1O | 27.9 | . | 4.3 | 1.5 | 57.4* | . | 5.7 | -20.5 | -12.5 | 1.5 | 11.2*
CCN(CC)CCN(C(=O)c1c(F)cccc1F)c1nc2cc(C)cc(C)c2s1 | -4.1 | 7.7 | 2.0 | -0.1 | -8.3 | . | . | . | . | . | .
COc1ccc(C2CC23N=C(c2ccccc2)OC3=O)cc1 (configuration not stated) | -6.3 | 3.6 | -33.4 | 5.1 | 0.7 | 1.0 | . | . | . | . | .
C=CCN1C(=O)/C(=C/c2ccc(OC(C)=O)c(OCC)c2[N+](=O)[O-])SC1=S | 9.9 | 4.3 | -10.9 | 1.4 | 36.1* | . | 14.2 | -5.2 | 5.1 | 1.6 | 12.2*
Oc1ccccc1-c1nc(NCC2CCCO2)c2ccccc2n1 (configuration not stated) | 22.0 | -4.2 | -10.4 | -1.1 | 41.1* | -0.7 | 37.3* | 24.4 | 17.3 | 24.4* | 19.1*
S=C(NCc1ccncc1)Nc1ccc(Cl)c(Cl)c1 | 9.0 | 11.8 | -8.4 | -0.2 | 6.6 | 1.2 | . | . | . | . | .
CCN1CCN(c2ccc(NC(=O)c3ccc(F)cc3)cc2Cl)CC1 | -12.9 | 4.4 | -1.7 | -0.8 | -20.1 | . | . | . | . | . | .
O=C1S/C(=C\c2ccc(Cl)cc2)C(=O)N1CCn1cnnn1 | 5.8 | -1.5 | 24.9 | 0.4 | -7.5 | . | . | . | . | . | .
O=[N+]([O-])c1cc(C(F)(F)F)cc([N+](=O)[O-])c1NCCNC(=S)Nc1ccc(Cl)c(Cl)c1 | 1.9 | . | -0.1 | -0.3 | 102.1* | . | 33.6* | 23.6 | 17.6* | 19.7 | 46.6*
Cc1nn(Cc2ccc(F)cc2)c(C)c1NC(=O)c1cnn2c1NC(c1ccccc1)CC2C(F)(F)F (configuration not stated) | 35.7 | -7.7 | -23.6 | -0.6 | 33.8* | -3.1 | 21.1 | 27.7 | 19.2* | 22.4* | 27.4*
CCc1nnc(NC(=O)Cc2ccc(OC)c(OC)c2)s1 | -6.5 | 2.0 | -4.6 | 1.1 | 0.4 | . | . | . | . | . | .
CC(=O)Nc1cc(C(=O)NCCN2CCN(Cc3ccccc3)CC2)ccc1Sc1ccc(C)cc1 | -35.3 | 6.8 | 7.3 | -1.0 | -41.7 | . | . | . | . | . | .
